High-throughput results (PubChem)
HKDC1 activator – HKDC1 (human) hexokinase activation; AID 493187; hit rate 0.056% among 340,000; recombinant HKDC1, G6PDH/diaphorase resazurin fluorescence; active compounds read low; activity change, negative = activation, % at 20 µM;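 active = activation of 40% or more at 20 µM, a change of -40% or lower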
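Dosing: single compound dose of 20 µM, 1% DMSO final / Test system: in-house human HKDC1 enzyme, G6PDH and diaphorase coupling enzymes / Quantity: 5 µg/mL HKDC1 final / Incubation: enzyme reaction 90 min, room temperature, in dark / Buffer or medium: pH 8.0 Tris with MgCl2 / Detection: coupled resazurin-to-resorufin fluorescence, Ex 525/Em 613 nm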
* = called active by the depositor. Not all results are given here.

SMILES	HKDC1 activator
O=C(c1ccccc1)c1n[nH]c(-c2ccccc2)cc1=O	-42.2*
Cc1cc(C(=O)CCl)c(C)n1CCc1ccc(Cl)cc1	39.1
CC(=O)n1cc(N(C(=O)CCl)c2ccc([N+](=O)[O-])cc2)c2ccccc21	48.4
O=C(O)c1ccc2c(=O)n(-c3ccccc3)c(=S)[nH]c2c1	84.2
Cc1ccc(N=Nc2ccc(O)c3ncccc23)cc1C	-43.2*
Cc1ccc(NC2c3ncccc3C(=O)N2c2ccccc2C)cc1C (stereo not given)	56.4
O=C1OC(c2ccc3ccccc3c2O)(c2ccc3ccccc3c2O)c2ccccc21	36.0
COc1ccc(Oc2cc(C)nc(Cl)n2)nn1	-77.8*
O=c1oc2cc(Oc3c([N+](=O)[O-])cc(C(F)(F)F)cc3[N+](=O)[O-])ccc2c2c1CCCC2	40.1
O=C(COC(=O)c1n[nH]c2ccccc12)c1cccc(Br)c1	37.5
CCOc1ccc(/C=C2/SC(=S)N(CCC(=O)Nc3ccc(C(=O)O)cc3)C2=O)cc1	42.5
C/C(=N\NC(=O)c1c(C)nc2ccccn12)c1ccc(O)cc1O	-45.1*
O=C1NN(c2cccc(Br)c2)C(=O)/C1=C/c1ccc(-c2cc([N+](=O)[O-])ccc2O)o1	61.6
Cc1ccccc1C(=O)Nc1ccc2c(C#N)c3nc4ccccc4nc3n2c1	37.1
Cc1ccc2cc(CCNC(=O)c3ccc(S(=O)(=O)N4CCCCC4)cc3)c(=O)[nH]c2c1	40.0
CCc1ccc2c(c1)C(NC(C)=O)C(=O)N2CCN1CCOCC1 (stereo not given)	80.1
CCCc1nc2oc3c(OC)ncnc3c2c2c1COC(C)(C)C2	36.5
c1coc(-c2nc(-c3ccco3)c(-c3ccco3)nc2-c2ccco2)c1	68.3
Cc1ccc(C2=NN=C(NC(=O)CSc3nncn3C)SC2)cc1	-143.8*
Cc1cc(C)nc(Nc2n[nH]c(-c3ccc(C(C)(C)C)cc3)n2)n1	-51.1*
Cc1ccc(S(=O)(=O)N(C(=O)c2ccco2)c2cc3sc(=O)oc3c3ccccc23)cc1	36.9
CN(C)c1ccc2nc3ccc(=[N+](C)C)cc-3sc2c1	35.6
COc1cc2c(cc1OC)-c1cc(NCc3ccccn3)nc(=O)n1CC2	58.5
O=C(CNC(=O)/C=C/c1ccco1)N=Nc1c(O)[nH]c2ccccc12	50.7
CCCCC(CC)CN=C(N)NC(N)=NCCCCCCN=C(N)NC(N)=NCC(CC)CCCC (stereo not given)	41.6
SMILES	HKDC1 activator
Cc1ccc(C)c(-n2c3nc(=O)[nH]c(=O)c-3cc3cc([N+](=O)[O-])ccc32)c1	47.4
O=C(OCC(=O)N1CCN(C(=O)c2ccco2)CC1)c1cc(-c2ccco2)nc2ccccc12	37.1
O=C1C=CC(=O)c2c(O)c(N3CCN(CCOCCO)CC3)c(Br)c(O)c21	46.4
COc1cccc(-n2c(N)c(C(=O)Nc3c(C)n(C)n(-c4ccccc4)c3=O)c3nc4ccccc4nc32)c1	35.7
Cc1ccc(SC2=C(Sc3ccc(C)cc3)C(=O)c3ccccc3C2=O)cc1	66.0
O=C1C(O)=CC(=C(c2ccccc2)c2ccccc2)c2ccccc21	78.4
COCC(=O)OC1CCn2c1nc1c2C(=O)C(C)=C(NC(C)=O)C1=O (stereo not given)	68.5
O=C(N/N=C/c1ccc[nH]1)c1sc2ccccc2c1Cl	-41.5*
O=C(c1c[nH]c(C(=O)C(Cl)(Cl)Cl)c1)c1c(F)cccc1F	37.5
COc1cc([N+](=O)[O-])ccc1-c1ccc(/C=C2\C(=O)ON=C2c2ccccc2)o1	43.8
Cc1oc2c(c1C(=O)c1ccc(Cl)cc1)C(=O)C(=O)c1ccccc1-2	54.6
O=C(O)COc1ccc(/C=N/NC(=O)c2ccc(-c3csc(Nc4ccc(Cl)cc4)n3)cc2)cc1	76.2
S=C1Cc2ccccc2N1	-302.6*
COc1cc(/C=C2\SC(=Nc3ccc(Cl)c(C(=O)O)c3)NC2=O)c(Br)c(Br)c1O	40.4
Cn1c2ccccc2c2ccc3c(c21)C(=O)C=CC3=O	37.5
Cc1cc2nc3ccc(=[N+](C)C)cc-3sc2cc1N	46.9
